Structures are written as SMILES. Active and inactive are the calls of the source. No cut-off for these calls is given here.

The target of assay [1] is Sarcoplasmic/endoplasmic reticulum calcium ATPase 1 (Oryctolagus cuniculus, UniProt P04191). Put plainly: Inhibition of SERCA1 in NewZealand rabbit skeletal muscle SR vesicles using ATP as substrate incubated for 2 mins followed by Ca2+ addition by NADH coupled enzyme assay. The essentials:
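SR vesicles (1 mg prot./ml) incubated with compound (10–70 μM) for 2 min at 37 °C, pH 7.2. Ca2+-ATPase rate measured by NADH-coupled enzyme assay as absorbance at 340 nm, 37 °C. Compared with untreated control; mean ± SD from at least three independent experiments.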

Assay [2] deals with Sarcoplasmic/endoplasmic reticulum calcium ATPase 1 (Oryctolagus cuniculus) (UniProt P04191). Put plainly: Binding affinity to cytosolic region of SERCA1 ATP binding site in NewZealand rabbit SR vesicles assessed as conformational changes by measuring decrease in fluorescence intensity at IC50 incubated for 1 hr by FITC probe labeling based analysis. The essentials: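 FITC labelling of SR vesicles (protein 12.5 mg/mL) after 1 h preincubation with compound, used as a probe of the cytosolic region of SERCA1. Figure legend states 30 min incubation at 20 mg/mL SR protein. Read-out is the decrease in FITC fluorescence versus untreated control. Mean ± SD from at least three independent experiments, each sample measured 2–3 times.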
Sequence of Sarcoplasmic/endoplasmic reticulum calcium ATPase 1 (Oryctolagus cuniculus) (P04191 whole entry): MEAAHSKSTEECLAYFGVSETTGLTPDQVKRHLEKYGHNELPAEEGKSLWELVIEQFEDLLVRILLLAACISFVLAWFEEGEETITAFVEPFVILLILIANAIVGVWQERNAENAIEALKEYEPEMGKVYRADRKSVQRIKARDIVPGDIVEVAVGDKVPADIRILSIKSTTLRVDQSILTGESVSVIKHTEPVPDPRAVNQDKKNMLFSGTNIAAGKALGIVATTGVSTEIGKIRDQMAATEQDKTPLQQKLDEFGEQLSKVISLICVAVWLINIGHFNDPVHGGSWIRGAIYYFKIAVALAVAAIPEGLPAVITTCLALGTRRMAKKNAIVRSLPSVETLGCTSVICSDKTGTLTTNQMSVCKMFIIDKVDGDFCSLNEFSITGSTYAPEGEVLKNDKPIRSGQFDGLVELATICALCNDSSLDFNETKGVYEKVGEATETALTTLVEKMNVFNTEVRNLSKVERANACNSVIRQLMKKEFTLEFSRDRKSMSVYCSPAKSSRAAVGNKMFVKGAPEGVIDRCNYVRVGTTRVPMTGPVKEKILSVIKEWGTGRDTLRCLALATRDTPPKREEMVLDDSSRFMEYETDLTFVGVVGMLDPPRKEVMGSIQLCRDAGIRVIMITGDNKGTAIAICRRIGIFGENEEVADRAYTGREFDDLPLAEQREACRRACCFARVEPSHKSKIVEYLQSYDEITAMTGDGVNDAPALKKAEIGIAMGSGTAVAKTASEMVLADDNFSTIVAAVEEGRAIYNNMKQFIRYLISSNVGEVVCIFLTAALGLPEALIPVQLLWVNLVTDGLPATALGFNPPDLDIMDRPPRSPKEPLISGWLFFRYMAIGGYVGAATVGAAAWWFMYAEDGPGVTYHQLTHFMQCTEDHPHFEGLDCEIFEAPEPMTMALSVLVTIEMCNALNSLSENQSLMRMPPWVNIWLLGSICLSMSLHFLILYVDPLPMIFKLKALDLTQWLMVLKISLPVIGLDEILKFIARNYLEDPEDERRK

The target is the same in assay [3]. The assay can be described thus: Binding affinity to transmembrane region of SERCA1A ATP binding site in NewZealand rabbit SR vesicles assessed as conformational changes by measuring intrinsic Trp fluorescence at IC50 incubated for 30 mins by spectrofluorometric analysis. The essentials:
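SR vesicles (1 mg protein/mL) incubated 30 min with compound, at 37 °C per methods or room temperature per legend. Trp fluorescence excited at 295 nm, with emission maxima at 336 and 358 nm. Conformational change expressed as the I358/I336 ratio versus untreated control.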

Assay [4] has as its system INS-1E. Put plainly: Induction of SERCA2b expression in rat INS-1E cells at IC50 for cell viability incubated for 24 hrs by Western blot analysis. It is filed as functional, cell-based. The method in brief: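 INS-1E cells grown in RPMI 1640 (11 mM glucose) were exposed to compound for 24 h, then lysed in ice-cold lysis buffer, homogenized through a needle and centrifuged. Lysates (15 μg/lane) separated by SDS-PAGE and immunoblotted for SERCA2. Signal normalized to β-actin and given as %, average of 3–6 experiments.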
(In general: Immunoblotting shows a protein as a band on a membrane.)

The target of assay [5] is Sarcoplasmic/endoplasmic reticulum calcium ATPase 1 (Rattus norvegicus) (UniProt Q64578). The assay can be described thus: Inhibition of SERCA1 in glucose-stimulated rat INS-1E cells assessed as decline in insulin release preincubated for 24 hrs followed by glucose addition and measured after 30 mins by RIA. The method in brief:
(§1)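 INS-1E cells preincubated 24 h with compound, then washed and incubated 30 min at 37 °C in glucose-free KRBH. A further 30 min at 37 °C followed in KRBH containing 16.7 mM glucose. Insulin in collected supernatants determined by RIA with rat insulin standard.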

For assay [6] the target is unchanged. Put plainly: Inhibition of SERCA1 in rat INS-1E cells assessed as induction of apoptosis by measuring decrease in living cells at IC50 for cell viability incubated for 24 hrs by Annexin V-FITC/propidium iodide staining based flow cytometry. The method in brief:
(§2)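 INS-1E cells incubated 24 h with compound, then stained with Annexin V-FITC/propidium iodide. Living, early apoptotic and late apoptotic fractions scored by flow cytometry and compared with untreated cells.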

The target is the same in assay [7]. The assay can be described thus: Inhibition of SERCA1 in rat INS-1E cells assessed as induction of apoptosis by measuring increase in early apoptotic cells at IC50 for cell viability incubated for 24 hrs by Annexin V-FITC/propidium iodide staining based flow cytometry. The essentials: as §2
(A flow cytometer gives signals particle by particle.)

Assay [8] shares this target. Put plainly: Inhibition of SERCA1 in rat INS-1E cells assessed as induction of apoptosis by measuring increase in late apoptotic cells at IC50 for cell viability incubated for 24 hrs by Annexin V-FITC/propidium iodide staining based flow cytometry. The method in brief: as §2
Assay [9] shares this target. Put plainly: Inhibition of SERCA1 in rat INS-1E cells assessed as insulin release preincubated for 24 hrs followed by incubation in glucose-free buffer and measured after 30 mins by RIA. In kind it is cell-based. The method in brief: as §1

Sequence of Sarcoplasmic/endoplasmic reticulum calcium ATPase 1 (P04191 whole entry): as above
Sequence of Sarcoplasmic/endoplasmic reticulum calcium ATPase 1 (Rattus norvegicus) (Q64578 whole entry): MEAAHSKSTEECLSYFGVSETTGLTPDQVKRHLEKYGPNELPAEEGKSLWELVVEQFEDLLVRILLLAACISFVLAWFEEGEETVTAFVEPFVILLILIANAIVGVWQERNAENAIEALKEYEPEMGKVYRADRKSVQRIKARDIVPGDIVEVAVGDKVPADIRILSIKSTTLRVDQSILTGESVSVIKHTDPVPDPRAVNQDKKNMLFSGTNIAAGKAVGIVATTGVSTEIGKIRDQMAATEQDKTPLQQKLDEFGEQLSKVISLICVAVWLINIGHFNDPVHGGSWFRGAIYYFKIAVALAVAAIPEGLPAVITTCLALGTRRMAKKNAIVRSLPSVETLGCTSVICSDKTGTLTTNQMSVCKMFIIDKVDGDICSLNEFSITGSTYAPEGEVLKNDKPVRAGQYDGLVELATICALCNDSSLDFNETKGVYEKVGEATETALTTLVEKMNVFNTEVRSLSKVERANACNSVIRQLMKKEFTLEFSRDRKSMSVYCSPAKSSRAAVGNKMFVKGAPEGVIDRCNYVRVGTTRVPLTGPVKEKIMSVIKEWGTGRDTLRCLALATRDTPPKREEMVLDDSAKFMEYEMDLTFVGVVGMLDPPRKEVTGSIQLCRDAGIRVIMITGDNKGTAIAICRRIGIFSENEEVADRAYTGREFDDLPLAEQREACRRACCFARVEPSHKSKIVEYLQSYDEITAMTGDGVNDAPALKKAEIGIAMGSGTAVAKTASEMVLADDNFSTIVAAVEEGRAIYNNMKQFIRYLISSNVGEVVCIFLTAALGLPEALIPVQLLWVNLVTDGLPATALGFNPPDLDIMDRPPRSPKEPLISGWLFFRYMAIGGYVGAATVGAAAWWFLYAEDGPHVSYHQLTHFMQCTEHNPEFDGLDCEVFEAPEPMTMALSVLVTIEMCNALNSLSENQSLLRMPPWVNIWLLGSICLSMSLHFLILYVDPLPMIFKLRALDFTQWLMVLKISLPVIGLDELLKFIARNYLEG

Take `Cc1cc2c3c(c1)-c1c(O)cc(-c4cc5ccc(O)cc5o4)cc1O[C@@]3(c1ccc(O)cc1O)Oc1cc(O)ccc1-2`: the IC50 (commonly the concentration that inhibits the measured activity by half) in [1] (read-out: IC50) is 24.6 µM. Moreover, the outcome in [2] and in assay [3] was inactive. In addition, the outcome in [4] was Active. Besides, the inhibition result in assay [5], in assay [6] and in assay [7] was “Active” each time. The inhibition entry in [8] and in [9] was “inactive” throughout.

In the case of `CC(C)=CCC/C(C)=C/Cc1cc([C@@H]2CC(=O)c3c(O)cc(O)cc3O2)c(O)cc1O`, in assay [1] (read-out: IC50), the IC50 came to 29.4 µM. Besides, the outcome in [2] and in assay [3] was Active. Further, the inhibition entry in [5], in assay [6], in assay [7] and in assay [8] was “Active” each time. The inhibition result in [9] was “inactive”.

Turning to `COc1cc(O)c([C@@H]2CC(=O)c3c(O)cc(O)cc3O2)cc1C/C=C(\C)CCC=C(C)C`, the IC50 in assay [1] (read-out: IC50) came out at 35.6 µM. Further, the outcome in [2] and in [3] was Active. The inhibition entry in assay [5], in [6], in [7] and in [8] was “Active” each time. Also, in assay [9], the inhibition entry was “inactive”.

Take `CC(C)(O)C1Cc2cc3cc(-c4cc(O)cc(O)c4)oc3cc2O1` (stereo not drawn) [MORACIN O]: the IC50 entry in [1] (sr) is “Not Active”. Also, the outcome in assay [2] and in assay [3] was Active. Further, the inhibition entry in [5], in assay [6] and in assay [7] was “Active” throughout. Besides, the inhibition entry in [8] and in assay [9] was “inactive” in each case.

Take `CC(C)=CCc1c(-c2ccc(O)cc2O)oc2c3c(cc(O)c2c1=O)OC(C)(C)C=C3` [MORUSIN]: in assay [1] (read-out: IC50), the IC50 is 43.6 µM. The result in assay [2] and in assay [3] was Active. Moreover, the inhibition result in [5], in assay [6] and in assay [8] was “Active” in each case. In addition, the inhibition result in assay [7] and in [9] was “inactive” each time.

Regarding `CC1(C)Oc2cc3oc(-c4cc(O)cc(O)c4)cc3cc2CC1O` (stereo not drawn) [(+/-)-MORACIN P], the IC50 entry in assay [1] (sr) is recorded as “Not Active”. In addition, the outcome in assay [2] and in assay [3] was Active. Besides, the inhibition entry in [5], in assay [6] and in [7] was “Active” each time. In addition, the inhibition entry in [8] and in [9] was “inactive” in each case.

Turning to `CC1=C[C@@H]2c3c(O)cc(-c4cc5ccc(O)cc5o4)cc3O[C@@]3(c4ccc(O)cc4O)Oc4cc(O)ccc4[C@@H](C1)[C@H]23`, the IC50 in assay [1] (read-out: IC50) is 18.9 µM. The outcome in assay [2] and in assay [3] was inactive. In addition, the outcome in assay [4] was Active. The inhibition result in assay [5], in assay [6] and in [7] was “Active” in each case. Further, the inhibition result in assay [8] and in assay [9] was “inactive” each time.

Values taken from ChEMBL document CHEMBL4610111, “Phenolic Compounds from Morus nigra Regulate Viability and Apoptosis of Pancreatic β-Cells Possibly via SERCA Activity” (ACS Med Chem Lett, 2020).
